Test results reported in ChEMBL document CHEMBL5107970, “Synthesis of a fluorinated pyronin that enables blue light to rapidly depolarize mitochondria” (RSC Med Chem, 2022).
Calls of active or inactive are those of the source. No cut-off for these calls is given here.

Assays:
[1] = Drug distribution in human HeLa cells assessed as fluorescence in mitochondria at 10 uM incubated for 1 to 3 hrs by MitoTracker Deep Red staining based confocal laser scanning microscopy; assay type: ADME; details: time 1-3 hrs
In short: (§1)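 HeLa cells seeded 20,000/well on chambered coverslips and grown 24 h. Compound diluted 1,000-fold from DMSO stock into complete medium (0.1% DMSO) and given at 37 °C, then co-imaged with MitoTracker Deep Red or LysoTracker Red. Live-cell confocal imaging with 63X oil objective, without washing.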

[2] = Cytotoxicity against human Jurkat cells assessed as reduction in cell viability incubated for 48 hrs by flow cytometry; assay type: toxicity, cell-based
[3] = Stability of compound in ethanol at 5 uM incubated for 1 hrs by fluorescence spectroscopy; assay type: physicochemical
[4] = Stability in human Jurkat lymphocytes assessed as half life in mitochondria at 10 uM incubated for 1 hrs by flow cytometry; assay type: ADME
[5] = Cytotoxicity against human HeLa cells assessed as reduction in cell viability incubated for 48 hrs by flow cytometry; assay type: toxicity, cell-based
[6] = Drug distribution in human HeLa cells assessed as fluorescence in mitochondria at 2 uM incubated for 1 hrs by confocal laser scanning microscopy; assay type: ADME
[7] = tested on: HeLa; assay: Induction of reactive oxygen species generation in human HeLa cells assessed as increase in ROS level at 2 uM incubated for 1 hr in presence of dihydroethidium by confocal microscopy; assay type: functional, cell-based
In short: (§2)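 HeLa cells seeded 20,000/well and grown 16 h. Pyronin 2 μM for 1 h at 37 °C, then DHE 5 μM for 1 h, then two washes with complete medium. Irradiation was 488 nm laser scanning at 25% power. ROIs drawn around nuclei to give mean ethidium fluorescence. Antimycin A 20 μM served as positive control; DHE-only cells were irradiated 1 or 2 min.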

[8] = tested on: HeLa; assay: Induction of reactive oxygen species generation in human HeLa cells assessed as increase in ROS level at 20 uM incubated for 1 hr in presence of dihydroethidium by confocal microscopy; assay type: functional, cell-based
In short: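 HeLa cells were seeded at 20,000 per well in chambered coverslips and grown 16 h before treatment at 37 °C. Dihydroethidium (5 µM) was then added for 1 h, and cells were washed twice with complete medium. Confocal imaging followed. Ethidium signal was quantified as mean fluorescence in regions of interest drawn around nuclei.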

[9] = tested on: HeLa; assay: Induction of mitochondrial membrane potential depolarization in human HeLa cells assessed as diffuse fluorescence from mitochondria to cytoplasm and nucleus at 10 uM incubated for 1 hrs in presence of blue-light irradiation by MitoTracker Deep red and LysoTracker red staining based confocal laser scanning microscopy; assay type: functional, cell-based
In short: (§3)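 Live HeLa cells seeded 20,000/well and grown 24 h, then loaded with probe 10 μM for 1 h at 37 °C (0.1% DMSO). Then either irradiated at 488 nm for 60 s or given CCCP 10 μM for 5 min. Unwashed cells imaged by confocal (Ex. 488 nm, Em. 500–600 nm) and DIC.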

[10] = Stability of the compound assessed as bovine serum albumin mediated drug degradation at 10 uM incubated for 1 hrs by fluorescence spectroscopy; assay type: ADME; details: cattle
[11] = biological target: Albumin (Bos taurus, UniProt P02769); assay: Stability of the compound assessed as bovine serum albumin mediated drug degradation at 10 uM incubated for 1 hrs followed by blue-light irradiation for 10 mins by fluorescence spectroscopy; assay type: ADME; details: cattle, 1.167 h, time 70 min
[12] = tested on: HeLa; assay: Induction of mitochondrial membrane potential depolarization in human HeLa cells assessed as fluorescence in nucleoli at 10 uM incubated for 60 mins followed by blue-light irradiation for 60 sec by MitoTracker Deep Red staining based confocal laser scanning microscopy; assay type: functional, cell-based; details: time 61.0 min; in short: as §3
[13] = tested on: HeLa; assay: Induction of mitochondrial membrane potential depolarization in human HeLa cells assessed as fluorescence in nucleoli at 10 uM preincubated for 60 mins followed by CCCP treatment and measured after 5 mins by MitoTracker Deep Red and LysoTracker red staining based confocal laser scanning microscopy; assay type: functional, cell-based; details: time 65.0 min; in short: as §3
[14] = tested on: HeLa; assay: Induction of reactive oxygen species generation in human HeLa cells assessed as fold increase in ROS level by measuring nuclear fluorescence at 2 uM incubated for 60 mins followed by blue-light irradiation for 1 mins in presence of dihydroethidium by confocal microscopy; assay type: functional; details: time 61 min, 1.017 h; in short: as §2
[15] = tested on: HeLa; assay: Induction of reactive oxygen species generation in human HeLa cells assessed as fold increase in ROS level by measuring nuclear fluorescence at 2 uM incubated for 60 mins followed by blue-light irradiation for 2 mins by confocal microscopy; assay type: functional; details: time 62 min, 1.033 h; in short: as §2
[16] = Drug distribution in human HeLa cells assessed as fluorescence in lysosome at 10 uM incubated for 1 to 3 hrs by LysoTracker red staining based confocal laser scanning microscopy; assay type: ADME, cell-based; details: time 1-3 hrs; in short: as §1

Albumin, sequence (P02769 whole entry): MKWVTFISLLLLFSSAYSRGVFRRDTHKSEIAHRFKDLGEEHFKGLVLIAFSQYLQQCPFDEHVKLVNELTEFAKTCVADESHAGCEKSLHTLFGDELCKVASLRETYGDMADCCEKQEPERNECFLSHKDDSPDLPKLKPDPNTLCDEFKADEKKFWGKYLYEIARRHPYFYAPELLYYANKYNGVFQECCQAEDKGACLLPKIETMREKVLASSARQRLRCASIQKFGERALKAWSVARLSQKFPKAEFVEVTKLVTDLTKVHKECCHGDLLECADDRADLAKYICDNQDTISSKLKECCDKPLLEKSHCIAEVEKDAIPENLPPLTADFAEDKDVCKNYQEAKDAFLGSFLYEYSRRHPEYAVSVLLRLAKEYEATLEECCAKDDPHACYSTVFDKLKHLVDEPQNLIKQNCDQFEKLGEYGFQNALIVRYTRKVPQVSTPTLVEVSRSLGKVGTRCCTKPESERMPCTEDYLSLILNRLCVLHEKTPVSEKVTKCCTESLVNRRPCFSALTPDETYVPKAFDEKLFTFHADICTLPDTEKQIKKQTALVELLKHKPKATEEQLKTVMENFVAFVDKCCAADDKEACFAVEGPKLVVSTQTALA

Compound: O=C([O-])C(F)(F)F.c1cc(=[N+]2CCC2)cc2oc3cc(N4CCC4)ccc3cc1-2
- Drug uptake [1]: Active
- IC50 at 48 h [2]: 200 nM
- Stability [3]: Stable
- half-life at 10 µM [4]: 30 min
- IC50 at 48 h [5]: 3 µM

Compound: CCN(CC)c1ccc2cc3ccc(N(CC)CC)cc3[o+]c2c1.[Cl-]
- IC50 at 48 h [2]: 100 nM
- Stability [3]: Stable
- Activity [6]: Active
- half-life at 10 µM [4]: 6 min
- IC50 at 48 h [5]: 2 µM
- Activity [7]: Active

Compound: COC(=O)c1ccccc1-c1c2ccc(=N)cc-2oc2cc(N)ccc12.Cl [RHODAMINE123]
- half-life at 10 µM [4]: > 1000 min

Compound: CCN(CC)c1cc2oc3cc(N(CC)CC)c(F)cc3c(=O)c2cc1F
- IC50 at 48 h [2]: 17000 nM
- half-life at 10 µM [4]: 5 min
- IC50 at 48 h [5]: 51 µM

Compound: CCCCCC[C@H]1C(=O)O[C@H](C)[C@H](NC(=O)c2cccc(NC=O)c2O)C(=O)O[C@@H](C)[C@@H]1OC(=O)CC(C)C
- Activity [8]: Active

Compound: CCN(CC)c1cc2oc3cc(=[N+](CC)CC)c(F)cc-3cc2cc1F.O=C([O-])C(F)(F)F
- Drug uptake [1]: Active
- IC50 at 48 h [2]: 1000 nM
- Activity [9]: Active
- Stability [10]: Unstable
- Stability [3]: Stable
- Stability [11]: Unstable
- Activity [12]: Active
- Activity [6]: Active
- half-life at 10 µM [4]: 12 min
- IC50 at 48 h [5]: 9 µM
- Activity [7]: Active
- Activity [13]: Active
- fold change (FC) [14]: 1.5
- fold change (FC) [15]: 2.7

Compound: Fc1cc2cc3cc(F)c(=[N+]4CCC4)cc-3oc2cc1N1CCC1.O=C([O-])C(F)(F)F
- IC50 at 48 h [2]: 900 nM
- Stability [3]: Stable
- half-life at 10 µM [4]: 15 min
- IC50 at 48 h [5]: 15 µM

Compound: CCNc1c2cc(F)c(=[N+](CC)CC)cc-2oc2cc(N(CC)CC)c(F)cc12.O=C([O-])C(F)(F)F
- Drug uptake [1]: Active
- IC50 at 48 h [2]: 800 nM
- Drug uptake [16]: Active
- half-life at 10 µM [4]: 60 min
- IC50 at 48 h [5]: 3 µM
